PMC4062594 (Nature chemical biology, 2014)
Entries after “also recorded” stand apart in the source; their conditions may differ.

Legend:
[1] = target: T1, PTP1B (Homo sapiens, UniProt P18031); assay: PTP assay with DiFMUP, MSI-1459 versus MSI-1436; assay type: biochemical; details: DiFMUP 10 uM, compound 0-10 μM
T1 sequence (P18031 1-435): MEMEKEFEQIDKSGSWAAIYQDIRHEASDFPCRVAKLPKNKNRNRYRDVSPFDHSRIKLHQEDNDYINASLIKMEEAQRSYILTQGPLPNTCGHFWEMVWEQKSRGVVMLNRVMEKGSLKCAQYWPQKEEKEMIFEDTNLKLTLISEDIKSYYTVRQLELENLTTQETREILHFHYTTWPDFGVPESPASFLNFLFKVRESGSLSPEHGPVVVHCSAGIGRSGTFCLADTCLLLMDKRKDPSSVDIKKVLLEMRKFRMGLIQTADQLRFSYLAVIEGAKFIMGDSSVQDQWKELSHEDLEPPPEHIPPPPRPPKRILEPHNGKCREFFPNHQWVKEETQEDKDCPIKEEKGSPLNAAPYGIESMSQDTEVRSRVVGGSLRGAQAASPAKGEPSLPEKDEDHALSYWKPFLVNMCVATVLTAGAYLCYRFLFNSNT

[2] = target: T2, PTP1B in tumor lysates from NDL2 mice (Mus musculus, UniProt P35821); assay: Binding assay with bead-immobilized compound in tumor lysates; details: confirmed by immunoblotting
T2 sequence (P35821 1-432): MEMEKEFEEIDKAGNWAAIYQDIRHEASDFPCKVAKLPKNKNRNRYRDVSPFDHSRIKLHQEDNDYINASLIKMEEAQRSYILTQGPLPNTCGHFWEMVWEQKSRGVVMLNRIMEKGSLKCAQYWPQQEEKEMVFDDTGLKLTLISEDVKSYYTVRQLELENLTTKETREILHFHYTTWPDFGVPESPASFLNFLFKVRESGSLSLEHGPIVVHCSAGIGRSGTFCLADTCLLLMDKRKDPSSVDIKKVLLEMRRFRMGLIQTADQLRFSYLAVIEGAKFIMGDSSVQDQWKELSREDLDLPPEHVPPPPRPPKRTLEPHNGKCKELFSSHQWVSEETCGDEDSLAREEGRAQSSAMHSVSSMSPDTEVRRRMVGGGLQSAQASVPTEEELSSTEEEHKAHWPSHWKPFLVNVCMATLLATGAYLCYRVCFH
Summary of the method: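 Test compound was coupled through its primary amine to NHS-activated magnetic beads (1 mM, 100 mM triethylamine, 8 h, 4°C), and free NHS groups were blocked with 0.8 M aminoethanol. Beads were incubated with 0–1 mg NDL2 tumour lysate protein and washed. Bound protein was eluted by heat in SDS sample buffer, run on 10% SDS-PAGE and identified by immunoblotting. Beads carrying a related amine compound served as negative control.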

Substance: 3β-spermine, 5α, cholenic acid methyl ester [MSI-1459]
- inhibition of PTP1B [1]: does not inhibit PTP1B; also recorded: poor inhibitory potency
- retention of 50 kDa band (PTP1B) by compound beads [2]: not bound
